Activity calls are given as the source filed them. The rule behind the calls is not given here.
What was measured:
[1] = test system: Mus musculus; assay: Compound was tested for effective dose in mice by pentylenetetrazole assay (administered subcutaneously);No effect at highest dose of 200 mg/kg; assay type: functional, organism-based; parameters: dose 200 mg/kg
Method in brief: (§1)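 Test compound was given orally to mice. At its previously determined time of peak effect, pentylenetetrazole (110 mg/kg in water, 10 mL/kg) was injected sc into the neck skin fold. Mice were watched for 15 min for presence or absence of a clonic seizure. Where protection was bell-shaped, the value is the dose giving maximum protection.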

[2] = species: Mus musculus; assay: Compound was tested for time to peak anticonvulsant effect (TPE); assay type: functional
Method in brief: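 Time to peak effect after oral dosing in 5% acacia/water was estimated by testing mice at 0.5, 1, 2, 3 and 4 h posttreatment in the MES and horizontal screen tests.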

[3] = species: Mus musculus; assay: Potentiation of hexobarbital-induced sleeping time in mice; assay type: functional
Method in brief: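 Groups of 10 fasted mice received compound orally at 10 mg/kg in 5% acacia/water (10 mL/kg). At the compound's time of peak effect they were given hexobarbital 100 mg/kg ip, solubilized with stoichiometric NaOH. Sleeping time, measured as loss of righting reflex, was recorded to the nearest minute. Values are mean ± SEM.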

[4] = test system: Mus musculus; assay: Compound was tested for effective dose in mice by horizontal screen assay (administered orally; No effect at highest dose of 200 mg/kg
[5] = test system: Mus musculus; assay: Effective dose in mice by pentylenetetrazole assay (administered subcutaneously); No effect at highest dose of 400 mg/kg; assay type: functional, organism-based; parameters: dose 400 mg/kg; method in brief: as §1
[6] = test system: Mus musculus; assay: Effective dose in mice by horizontal screen assay (administered orally); assay type: functional; details: po
Method in brief: (§2)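 Fasted, pre-trained male CF1 mice (20–25 g) were dosed orally across a range of doses, given as a suspension in 5% acacia/water. Each mouse was placed on a 13 cm square wire screen, and the screen was rotated 180°. The score was return to the top within 1 min. Time of peak effect was scanned at 0.5–4 h. Each compound was then retested at that time with at least 4 doses and 12 mice per dose.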

[7] = test system: Mus musculus; assay: Effective dose in mice by pentylenetetrazole assay (administered subcutaneously); assay type: functional; details: sc; method in brief: as §1
[8] = test system: Mus musculus; assay: Effective dose in mice by horizontal screen assay (administered orally); No effect at highest dose of 400 mg/kg; assay type: functional, organism-based; parameters: dose 400 mg/kg; method in brief: as §2
[9] = test system: Mus musculus; assay: Effective dose in mice by maximal electroshock assay, administered orally; assay type: functional; details: po
Method in brief: (§3)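 Mice were dosed orally across a range of doses, given in 5% acacia/water. Time of peak effect was found by shocking at 0.5, 1, 2, 3 and 4 h. Corneal electroshock was 40 mA, 0.1 s, ac. Each compound was retested at peak time with at least four doses and 12 mice per dose. The ED50 for prevention of tonic-extensor convulsion was calculated by Litchfield–Wilcoxon; 95% confidence limits are given.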

[10] = test system: Mus musculus; assay: Compound was tested for effective dose in mice by pentylenetetrazole assay (administered subcutaneously); No effect at highest dose of 100 mg/kg; assay type: functional, organism-based; parameters: dose 100 mg/kg; method in brief: as §1
[11] = target: T1, GABA-A receptor; anion channel (Rattus norvegicus) (UniProt O09028+P15431+P18506+P18508+P19969+P20236+P23574+P23576+P28471+P28473+P30191+P62813+P63079+P63138+Q91ZM7+Q9ES14); assay: In vitro displacement of [3H]flunitrazepam binding to cortical membranes at 5e-5M concentration
Method in brief: (§4)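 Rat cortical membranes (180 μg protein) were incubated with 2 nM [3H]flunitrazepam in 50 mM Tris-HCl pH 7.4 for 40 min at 4 °C, with test compound at 5×10^-5 M, in triplicate. Samples were filtered and washed three times with ice-cold buffer. Nonspecific binding was defined with 3 μM diazepam. Results are given as % of control, mean ± SEM.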

[12] = target: T1, GABA-A receptor; anion channel (Rattus norvegicus); assay: In vivo displacement of [3H]flunitrazepam binding to rat cortical membranes after 20 mg/kg ip dose; assay type: organism-based; parameters: dose 20 mg/kg; details: Membrane, at 20 mg/kg
Method in brief: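 Male Sprague-Dawley rats (100 g; five per group) received saline or compound at 20 mg/kg ip. After 30 min, [3H]flunitrazepam (100 μCi/kg) was given iv via the tail vein. Rats were killed 20 min later. Cortex was homogenized in 50 mM Tris-HCl pH 7.4, and the particulate fraction was filtered and rinsed. Results are given as % of saline control, mean ± SEM.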

[13] = target: T1, GABA-A receptor; anion channel (Rattus norvegicus); assay: In vitro displacement of [3H]flunitrazepam binding from rat cortical membranes at 50 uM; assay type: cell membranes; details: Membrane; method in brief: as §4
[14] = test system: Mus musculus; assay: Compound was tested for effective dose in mice by pentylenetetrazole assay (administered subcutaneously); No effect at highest dose of 800 mg/kg; assay type: functional, organism-based; parameters: dose 800 mg/kg; method in brief: as §1
[15] = test system: Mus musculus; assay: Compound was tested for effective dose in mice by horizontal screen assay (administered orally); No effect at highest dose of 800 mg/kg; assay type: functional, organism-based; parameters: dose 800 mg/kg; method in brief: as §2
[16] = test system: Mus musculus; assay: Compound was tested for effective dose in mice by maximal electroshock assay (administered orally); No effect at highest dose of 800 mg/kg; assay type: functional, organism-based; parameters: dose 800 mg/kg; method in brief: as §3
[17] = test system: Mus musculus; assay: Compound was tested for effective dose in mice by horizontal screen assay (administered orally); No effect at highest dose of 100 mg/kg; assay type: functional, organism-based; parameters: dose 100 mg/kg; method in brief: as §2
[18] = test system: Mus musculus; assay: Effective dose in mice by horizontal screen assay (administered orally); No effect at highest dose of 200 mg/kg
[19] = test system: Mus musculus; assay: Effective dose in mice by pentylenetetrazole assay (administered subcutaneously); No effect at highest dose of 200 mg/kg

SMILES | TPE [2] [h] | ED50 [6] [mg/kg] | ED50 [7] [mg/kg] | ED50 [8] | ED50 [9] [mg/kg] | also measured
CC1c2ccccc2-c2ccc(C(=O)Cn3ccnc3)cc21 (configuration not stated) | 2 | – | – | – | – | ED50 [1]: No effect; ST [3]: 69.7 min; ED50 [4]: No effect
c1ccc2c(c1)Cc1cc(C3(Cn4ccnc4)OCCCO3)ccc1-2 | 1 | > 400 | – | – | – | ED50 [5]: No effect
O=C(Cn1ccnc1)c1csc2ccccc12 | 1 | – | > 400 | No effect | 59 | –
c1ccc2c(c1)Cc1cc(C3(Cn4ccnc4)OCCO3)ccc1-2 | 4 | > 100 | – | – | – | ED50 [10]: No effect; ST [3]: 88.7 min
Cc1nccn1CC(=O)c1ccc2c(c1)Cc1ccccc1-2 | 1 | > 400 | – | – | – | –
c1ccc2c(c1)Cc1cc(C3(CCn4ccnc4)OCCO3)ccc1-2 | 1 | – | > 400 | No effect | – | –
c1ccc2cc(CCn3ccnc3)ccc2c1 | 1 | > 200 | > 200 | – | 51 | –
c1ccc2c(c1)Cc1cc(CCn3ccnc3)ccc1-2 | 2 | > 100 | > 200 | – | 17.8 | –
CC1COC(Cn2ccnc2)(c2ccc3c(c2)Cc2ccccc2-3)O1 (configuration not stated) | 2 | > 400 | > 200 | – | – | –
O=C(Cn1ccnc1)c1ccc2ccc3ccccc3c2c1 | 1 | > 400 | > 400 | – | 52 | Control [11]: 123%; Control [12]: 121%; Binding [13]: 23%
CCC(C(=O)c1ccc2c(c1)Cc1ccccc1-2)n1ccnc1 (configuration not stated) | 1 | – | > 400 | No effect | – | –
CC(C(=O)c1ccc2c(c1)Cc1ccccc1-2)n1ccnc1 (configuration not stated) | 1.5 | > 400 | 260 | – | – | ST [3]: 103 min
O=C(Cn1ccnc1)c1cc2ccccc2s1 | 1 | > 400 | > 400 | – | 86 | –
CC(C)c1ccc2c(c1)Cc1cc(C(=O)Cn3ccnc3)ccc1-2 | 2 | – | – | No effect | 190 | ED50 [5]: No effect
O=C(Cn1ccnc1)c1ccc2c(c1)Cc1cc(Br)ccc1-2 | 2 | – | – | No effect | – | ED50 [5]: No effect
O=C(CCn1ccnc1)c1ccc2c(c1)Cc1ccccc1-2 | 1 | > 200 | > 100 | – | – | –
CC1(C)c2ccccc2-c2ccc(C(=O)Cn3ccnc3)cc21 | 1 | > 400 | > 400 | – | – | –

SMILES | TPE [2] [h] | ED50 [6] [mg/kg] | ED50 [7] [mg/kg] | ED50 [8] | ED50 [9] [mg/kg] | also measured
O=C(Cn1ccnc1)c1cccc2c1-c1ccccc1C2 | 1 | > 400 | 400 | – | – | –
CCc1nccn1CC(=O)c1ccc2c(c1)Cc1ccccc1-2 | 2 | > 400 | > 400 | – | 190 | –
COc1ccc2c(c1)Cc1cc(C(=O)Cn3ccnc3)ccc1-2 | 2 | – | – | No effect | 360 | ED50 [14]: No effect; ST [3]: 56.9 min
c1ccc2c(c1)Cc1cc(C3(Cn4ccnc4)SCCS3)ccc1-2 | 2 | > 400 | > 400 | – | – | –
O=C(Cn1cnc(-c2ccccc2)c1)c1ccc2c(c1)Cc1ccccc1-2 | 2 | – | – | – | – | ED50 [14]: No effect; ED50 [15]: No effect; ED50 [16]: No effect
Cc1cn(CC(=O)c2ccc3c(c2)Cc2ccccc2-3)cn1 | 1 | > 400 | – | – | – | ED50 [5]: No effect
O=C(Cn1ccnc1)c1ccc2c(c1)-c1ccccc1CC2 | 1 | – | > 400 | No effect | 71 | –
O=C(OC(Cn1ccnc1)c1ccc2c(c1)Cc1ccccc1-2)c1ccccc1 (configuration not stated) | 1 | – | > 400 | No effect | – | –
Cc1ccc2c(c1)Cc1cc(C(=O)Cn3ccnc3)ccc1-2 | 2 | – | – | No effect | – | ED50 [5]: No effect
OC(CCn1ccnc1)c1ccc2c(c1)Cc1ccccc1-2 (configuration not stated) | 1 | > 400 | – | – | – | ED50 [5]: No effect; ST [3]: 75 min
O=C(Cn1ccnc1)c1ccc2c(ccc3ccccc32)c1 | 1 | > 400 | > 400 | – | 150 | Control [11]: 128%; Control [12]: 128%; Binding [13]: 28%
OC(Cn1ccnc1)c1ccc(CCc2ccccc2)cc1 (configuration not stated) [DENZIMOL] | 1 | – | – | – | 12 | ST [3]: 157.4 min; ED50 [17]: No effect
O=C(Cn1ccnc1)c1cccc2c1Cc1ccccc1-2 | 2 | > 100 | > 200 | – | 19 | –
O=C(Cn1ccnc1)c1ccc2ccccc2c1 [NAFIMIDONE] | 1 | – | > 400 | inactive | 56 | Control [11]: 102%; Control [12]: 116%; ST [3]: 59.1 min
CCc1ccc2c(c1)Cc1cc(C(=O)Cn3ccnc3)ccc1-2.Cl | 1 | – | > 400 | No effect | 240 | –
CC1(C)COC(Cn2ccnc2)(c2ccc3c(c2)Cc2ccccc2-3)OC1 | 2 | – | – | – | – | ED50 [18]: No effect; ED50 [19]: No effect

— ChEMBL document CHEMBL1123481, “Structure-activity relationships of (arylalkyl)imidazole anticonvulsants: comparison of the (fluorenylalkyl)imidazoles with nafimidone and denzimol” (J Med Chem, 1986)
